Converted amounts (≈) assume the structure as drawn.
Experiments:
[1] = Plasma clearance in Male Sprague-Dawley Rat (48.9 mg/kg po); type: ADME, organism-based
In short: (§1)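 Male Sprague-Dawley rats dosed intravenously or orally. Intact compound measured in plasma by HPLC-UV after protein-precipitation sample preparation. Half-life reported as harmonic mean apparent terminal disposition half-life. Bioavailability is absolute oral bioavailability. Some comparator values are archival data.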

[2] = Plasma clearance in Male Sprague-Dawley Rat (8.98 mg/kg iv); type: ADME, organism-based; in short: as §1
[3] = Absolute oral bioavailability in Male Sprague-Dawley Rat (48.9 mg/kg po); type: ADME, organism-based; conditions: in vivo; in short: as §1
[4] = Absolute oral bioavailability in Male Sprague-Dawley Rat (8.98 mg/kg iv); type: ADME, organism-based; conditions: in vivo; in short: as §1
[5] = Cmax value in Male Sprague-Dawley Rat at dose 48.9 (mg/kg po); type: ADME, organism-based; parameters: dose 48.9 mg/kg, route oral; conditions: in vivo; in short: as §1
[6] = Cmax value in Male Sprague-Dawley Rat at dose 8.98 (mg/kg iv); type: ADME, organism-based; parameters: dose 8.98 mg/kg, route intravenous; conditions: in vivo; in short: as §1
[7] = Tmax value in Male Sprague-Dawley Rat at dose 48.9 (mg/kg po) [tmax (h)]; type: ADME, organism-based; conditions: in vivo; in short: as §1
[8] = Volume distribution in Male Sprague-Dawley Rat (8.98 mg/kg iv); type: ADME, organism-based; conditions: in vivo, read-out: Vss
In short: (§2)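 Male Sprague-Dawley rats given the compound intravenously. Intact compound in plasma was measured by HPLC-UV after protein-precipitation sample preparation.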

[9] = Harmonic mean apparent terminal disposition half-life [t1/2beta (h)] in Male Sprague-Dawley Rat at dose 48.9 (mg/kg po); type: ADME, organism-based; conditions: in vivo, read-out: T1/2 beta (converted); in short: as §1
[10] = Harmonic mean apparent terminal disposition half-life [t1/2beta (h)] in Male Sprague-Dawley Rat at dose 8.98 (mg/kg iv); type: ADME, organism-based; conditions: in vivo, read-out: T1/2 beta (converted); in short: as §1
CYP2C9 [11] = target: T1, CYP2C9 (Homo sapiens, UniProt P11712); test: Inhibition of heterologously expressed human Cytochrome P450 2C9 at 10 uM; type: ADME; parameters: scale not given: the % may be the effect or the level left; conditions: read-out: Control of P-450 marker
T1 sequence (P11712 whole entry): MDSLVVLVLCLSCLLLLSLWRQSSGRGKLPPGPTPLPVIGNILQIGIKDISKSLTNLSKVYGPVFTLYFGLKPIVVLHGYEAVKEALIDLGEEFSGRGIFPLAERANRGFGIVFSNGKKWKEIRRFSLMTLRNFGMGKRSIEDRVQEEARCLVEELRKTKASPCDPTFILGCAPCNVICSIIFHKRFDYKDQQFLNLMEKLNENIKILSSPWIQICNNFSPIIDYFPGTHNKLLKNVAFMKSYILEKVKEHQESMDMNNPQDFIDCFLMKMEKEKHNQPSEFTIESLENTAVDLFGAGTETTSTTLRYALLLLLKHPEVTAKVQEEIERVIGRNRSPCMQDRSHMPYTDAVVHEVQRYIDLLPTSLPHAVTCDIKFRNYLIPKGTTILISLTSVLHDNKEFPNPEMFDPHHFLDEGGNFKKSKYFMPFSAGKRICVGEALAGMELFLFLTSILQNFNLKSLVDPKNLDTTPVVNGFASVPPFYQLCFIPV
In short: (§3)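 Human cDNA-expressed CYP1A2, 2C9, 2D6 and 3A4 microsomes incubated with compound at 10 or 100 µM plus CYP marker substrates. Marker metabolite formation quantified by HPLC with radiochemical detection and expressed as % of control, mean ± SD of triplicates.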

CYP2C9 [12] = target: T1, CYP2C9; test: Inhibition of heterologously expressed human Cytochrome P450 2C9 at 100 uM; type: ADME; parameters: scale not given: the % may be the effect or the level left; conditions: read-out: Control of P-450 marker; in short: as §3
CYP2D6 [13] = target: T2, CYP2D6 (Homo sapiens, UniProt P10635); test: Inhibition of heterologously expressed human Cytochrome P450 2D6 at 100 uM; type: ADME; parameters: scale not given: the % may be the effect or the level left; conditions: read-out: Control of P-450 marker; in short: as §3
T2 sequence (P10635 whole entry): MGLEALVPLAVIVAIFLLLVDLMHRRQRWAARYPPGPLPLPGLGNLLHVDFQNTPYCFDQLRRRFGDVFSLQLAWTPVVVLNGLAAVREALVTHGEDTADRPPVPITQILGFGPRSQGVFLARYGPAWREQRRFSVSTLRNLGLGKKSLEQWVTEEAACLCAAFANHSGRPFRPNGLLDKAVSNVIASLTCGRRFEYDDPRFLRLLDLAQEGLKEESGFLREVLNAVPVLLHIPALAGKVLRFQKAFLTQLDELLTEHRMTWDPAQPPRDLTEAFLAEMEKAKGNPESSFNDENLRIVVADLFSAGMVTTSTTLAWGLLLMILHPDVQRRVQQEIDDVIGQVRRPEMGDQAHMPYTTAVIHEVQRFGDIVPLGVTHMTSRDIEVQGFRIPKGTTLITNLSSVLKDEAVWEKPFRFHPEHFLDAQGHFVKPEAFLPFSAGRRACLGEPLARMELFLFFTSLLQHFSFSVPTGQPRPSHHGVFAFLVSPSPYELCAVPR

CYP2D6 [14] = target: T2, CYP2D6; test: Inhibition of heterologously expressed human Cytochrome P450 2D6 at 10 uM; type: ADME; parameters: scale not given: the % may be the effect or the level left; conditions: read-out: Control of P-450 marker; in short: as §3
CYP3A4 [15] = target: T3, CYP3A4 (Homo sapiens, UniProt P08684); test: Inhibition of heterologously expressed human Cytochrome P450 3A4 at 10 uM; type: ADME; parameters: scale not given: the % may be the effect or the level left; conditions: read-out: Control of P-450 marker; in short: as §3
T3 sequence (P08684 whole entry): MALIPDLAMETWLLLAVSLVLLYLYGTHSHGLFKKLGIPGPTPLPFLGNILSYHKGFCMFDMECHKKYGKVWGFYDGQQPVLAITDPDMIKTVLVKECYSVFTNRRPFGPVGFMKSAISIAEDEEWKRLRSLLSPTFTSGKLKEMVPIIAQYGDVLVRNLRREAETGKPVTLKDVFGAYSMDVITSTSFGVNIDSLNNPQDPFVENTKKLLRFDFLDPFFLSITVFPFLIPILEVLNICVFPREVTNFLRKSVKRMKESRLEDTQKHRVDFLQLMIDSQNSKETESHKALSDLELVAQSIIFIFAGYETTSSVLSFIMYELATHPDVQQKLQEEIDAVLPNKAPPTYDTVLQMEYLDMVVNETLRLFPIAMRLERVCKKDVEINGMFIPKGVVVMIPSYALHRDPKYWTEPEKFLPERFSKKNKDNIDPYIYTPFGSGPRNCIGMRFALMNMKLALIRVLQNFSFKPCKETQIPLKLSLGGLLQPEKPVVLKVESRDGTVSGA

CYP3A4 [16] = target: T3, CYP3A4; test: Inhibition of heterologously expressed human Cytochrome P450 3A4 at 100 uM; type: ADME; parameters: scale not given: the % may be the effect or the level left; conditions: read-out: Control of P-450 marker; in short: as §3
CYP1A2 [17] = target: T4, CYP1A2 (Homo sapiens, UniProt P05177); test: Inhibition of heterologously expressed human Cytochrome P450 1A2 at 10 uM; type: ADME; parameters: scale not given: the % may be the effect or the level left; conditions: read-out: Control of P-450 marker; in short: as §3
T4 sequence (P05177 whole entry): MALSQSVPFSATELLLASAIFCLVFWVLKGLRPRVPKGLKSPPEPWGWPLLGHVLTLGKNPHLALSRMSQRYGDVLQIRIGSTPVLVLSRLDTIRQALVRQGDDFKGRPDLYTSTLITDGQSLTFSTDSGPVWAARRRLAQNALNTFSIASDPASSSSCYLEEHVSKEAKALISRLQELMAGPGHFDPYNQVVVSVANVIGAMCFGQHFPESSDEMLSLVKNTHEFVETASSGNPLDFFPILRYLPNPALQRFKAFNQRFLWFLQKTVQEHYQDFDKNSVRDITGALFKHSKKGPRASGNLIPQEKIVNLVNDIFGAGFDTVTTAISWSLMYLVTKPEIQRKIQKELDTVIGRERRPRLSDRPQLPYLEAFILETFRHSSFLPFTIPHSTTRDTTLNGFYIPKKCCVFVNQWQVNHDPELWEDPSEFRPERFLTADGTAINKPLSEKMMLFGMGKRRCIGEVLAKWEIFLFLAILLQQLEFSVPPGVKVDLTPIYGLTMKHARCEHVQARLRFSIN

CYP1A2 [18] = target: T4, CYP1A2; test: Inhibition of heterologously expressed human Cytochrome P450 1A2 at 100 uM; type: ADME; parameters: scale not given: the % may be the effect or the level left; conditions: read-out: Control of P-450 marker; in short: as §3
Enterococcus faecalis = test: In vitro minimum inhibitory concentration (MIC) against Enterococcus faecalis UC9217; type: functional
In short: (§4)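 MIC determined by standard broth microdilution, defined as the lowest drug concentration (µg/mL) inhibiting visible growth.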

Escherichia coli = test: In vitro minimum inhibitory concentration (MIC) against Escherichia coli UC6674; type: functional; in short: as §4
Haemophilus influenzae = test: In vitro minimum inhibitory concentration (MIC) against Haemophilus influenzae UC30063; type: functional; in short: as §4
Homo sapiens = species on record: Homo sapiens; test: Compound was evaluated for metabolic stability via In vitro Human 5E6 cell at 25 uM concentration; type: functional
Moraxella catarrhalis = test: In vitro minimum inhibitory concentration (MIC) against Moraxella catarrhalis UC30610; type: functional; in short: as §4
Mus musculus [19] = test: In Vivo effective dose required for antibacterial activity in a systemic mouse infection model (SMIM) upon oral administration against Staphylococcus aureus UC9213; type: functional
In short: (§5)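 Compound was given orally at 1 and 5 h after infection. Deaths were monitored for at least 6 days, and ED50 (dose curing 50% of mice) was calculated by probit analysis.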

Rattus norvegicus = species on record: Rattus norvegicus; test: Compound was evaluated for metabolic stability via In vitro Rat 5E6 cell at 50 uM concentration; type: functional
Streptococcus pneumoniae = test: In vitro minimum inhibitory concentration (MIC) against Streptococcus pneumoniae UC9912; type: functional; in short: as §4
Staphylococcus aureus [20] = test: In vitro minimum inhibitory concentration (MIC) against Staphylococcus aureus UC12673; type: functional; in short: as §4
Staphylococcus aureus [21] = test: In vitro minimum inhibitory concentration (MIC) against Staphylococcus aureus UC9213; type: functional; in short: as §4
[22] = system: Staphylococcus epidermidis; test: In vitro minimum inhibitory concentration (MIC) against Staphylococcus epidermidis UC12084; type: functional; in short: as §4
[23] = Plasma clearance in Male Sprague-Dawley Rat (10.1 mg/kg iv); type: ADME, organism-based; in short: as §1
[24] = Plasma clearance in Male Sprague-Dawley Rat (49.4 mg/kg po); type: ADME, organism-based; in short: as §1
[25] = Absolute oral bioavailability in Male Sprague-Dawley Rat (10.1 mg/kg iv); type: ADME, organism-based; conditions: in vivo; in short: as §1
[26] = Absolute oral bioavailability in Male Sprague-Dawley Rat (49.4 mg/kg po); type: ADME, organism-based; conditions: in vivo; in short: as §1
[27] = Cmax value in Male Sprague-Dawley Rat at dose 49.4 (mg/kg po); type: ADME, organism-based; parameters: dose 49.4 mg/kg, route oral; conditions: in vivo; in short: as §1
[28] = Tmax value in Male Sprague-Dawley Rat at dose 49.4 (mg/kg po) [tmax (h)]; type: ADME, organism-based; conditions: in vivo; in short: as §1
[29] = Volume distribution in Male Sprague-Dawley Rat (10.1 mg/kg iv); type: ADME, organism-based; conditions: in vivo, read-out: Vss; in short: as §2
[30] = Harmonic mean apparent terminal disposition half-life [t1/2beta (h)] in Male Sprague-Dawley Rat at dose 10.1 (mg/kg iv); type: ADME, organism-based; conditions: in vivo, read-out: T1/2 beta (converted); in short: as §1
[31] = Harmonic mean apparent terminal disposition half-life [t1/2beta (h)] in Male Sprague-Dawley Rat at dose 49.4 (mg/kg po); type: ADME, organism-based; conditions: in vivo, read-out: T1/2 beta (converted); in short: as §1
Mus musculus [32] = test: In Vivo effective dose required for antibacterial activity in a systemic mouse infection model (SMIM) upon peroral administration against Staphylococcus aureus UC9213; type: functional; conditions: po; in short: as §5
[33] = Cmax value in Male Sprague-Dawley Rat at dose 10.1 (mg/kg iv); type: ADME, organism-based; parameters: dose 10.1 mg/kg, route intravenous; conditions: in vivo; in short: as §1

CC(=O)NC[C@H]1CC(c2ccc(N3CCOCC3)c(F)c2)=NO1
CL/F [1]: 8.6 mL/min/kg
clearance [2]: 12.4 mL/min/kg
bioavailability [3]: 143%
bioavailability [4]: 100%
Cmax [5]: 12200 ng/mL
Cmax [6]: 17700 ng/mL
Tmax [7]: 192 min
Vd [8]: 0.6 L/kg
half-life [9]: 36 min
half-life [10]: 28.2 min
activity at 10 µM (CYP2C9 [11]): 92.1%
activity at 100 µM (CYP2C9 [12]): 95.8%
activity at 100 µM (CYP2D6 [13]): 103%
activity at 10 µM (CYP2D6 [14]): 101%
activity at 10 µM (CYP3A4 [15]): 88.9%
activity at 100 µM (CYP3A4 [16]): 92.1%
activity at 10 µM (CYP1A2 [17]): 100%
activity at 100 µM (CYP1A2 [18]): 102%
MIC (Enterococcus faecalis): 8 µg/mL (≈ 24.9 µM)
MIC (Escherichia coli): > 16 µg/mL
MIC (Haemophilus influenzae): > 16 µg/mL
Remaining at 40 min (Homo sapiens): 100%
MIC (Moraxella catarrhalis): 16 µg/mL (≈ 49.8 µM)
ED50 (Mus musculus [19]): 16.5 mg/kg
Remaining at 40 min (Rattus norvegicus): 87%
MIC (Streptococcus pneumoniae): 1 µg/mL (≈ 3.11 µM)
MIC (Staphylococcus aureus [20]): 4 µg/mL (≈ 12.4 µM)
MIC (Staphylococcus aureus [21]): 4 µg/mL (≈ 12.4 µM)
MIC [22]: 2 µg/mL (≈ 6.22 µM)

CC(=O)NC[C@H]1CC(c2ccc(N3CCN(C(=O)CO)CC3)c(F)c2)=NO1
clearance [23]: 26.2 mL/min/kg
CL/F [24]: 30.8 mL/min/kg
bioavailability [25]: 100%
bioavailability [26]: 86%
Cmax [27]: 6170 ng/mL
Tmax [28]: 150 min
Vd [29]: 0.95 L/kg
half-life [30]: 36.6 min
half-life [31]: 42 min
MIC (Enterococcus faecalis): 4 µg/mL (≈ 10.6 µM)
MIC (Escherichia coli): > 16 µg/mL
MIC (Haemophilus influenzae): > 16 µg/mL
Remaining at 40 min (Homo sapiens): 101%
MIC (Moraxella catarrhalis): 8 µg/mL (≈ 21.1 µM)
ED50 (Mus musculus [32]): 9.1 mg/kg
Remaining at 40 min (Rattus norvegicus): 100%
MIC (Streptococcus pneumoniae): 1 µg/mL (≈ 2.64 µM)
MIC (Staphylococcus aureus [20]): 4 µg/mL (≈ 10.6 µM)
MIC (Staphylococcus aureus [21]): 4 µg/mL (≈ 10.6 µM)
MIC [22]: 1 µg/mL (≈ 2.64 µM)
Cmax [33]: 17700 ng/mL

From ChEMBL document CHEMBL1144880, “Identification of phenylisoxazolines as novel and viable antibacterial agents active against Gram-positive pathogens” (J Med Chem, 2003)
